An excerpt weighted towards active compounds, which were near 2.9% of everything screened.
TRPC6 inhibitor – inhibitors of mouse TRPC6 channel | 1.1% of 310,000 active | B-score at 10 µM | Q61143 | HEK293-TRPC6, membrane potential dye, ACh-evoked depolarization; hits give low values | AID 2553;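 active = B-score under library mean minus 3 SD, initial fluorescence not abnormally high, positive integrated signal ratio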;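 note: B-score derived from integrated fluorescence ratio over the kinetic read; more negative B-score means stronger inhibition of depolarization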
TRPC4 PAM – allosterically enhances the mouse TRPC4 cation channel; HEK293 TRPC4beta/mu-opioid, DAMGO EC20, Fluo-4 Ca2+ flux; hits give high values; B-score at 10 µM; Q9QUQ5; 0.42% of 310,000 active;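 active = B-score of calcium response area above 5 SD of library B-scores, with initial fluorescence ratio within 5 SD of library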
Target sequence (Q9QUQ5 whole entry, looked up): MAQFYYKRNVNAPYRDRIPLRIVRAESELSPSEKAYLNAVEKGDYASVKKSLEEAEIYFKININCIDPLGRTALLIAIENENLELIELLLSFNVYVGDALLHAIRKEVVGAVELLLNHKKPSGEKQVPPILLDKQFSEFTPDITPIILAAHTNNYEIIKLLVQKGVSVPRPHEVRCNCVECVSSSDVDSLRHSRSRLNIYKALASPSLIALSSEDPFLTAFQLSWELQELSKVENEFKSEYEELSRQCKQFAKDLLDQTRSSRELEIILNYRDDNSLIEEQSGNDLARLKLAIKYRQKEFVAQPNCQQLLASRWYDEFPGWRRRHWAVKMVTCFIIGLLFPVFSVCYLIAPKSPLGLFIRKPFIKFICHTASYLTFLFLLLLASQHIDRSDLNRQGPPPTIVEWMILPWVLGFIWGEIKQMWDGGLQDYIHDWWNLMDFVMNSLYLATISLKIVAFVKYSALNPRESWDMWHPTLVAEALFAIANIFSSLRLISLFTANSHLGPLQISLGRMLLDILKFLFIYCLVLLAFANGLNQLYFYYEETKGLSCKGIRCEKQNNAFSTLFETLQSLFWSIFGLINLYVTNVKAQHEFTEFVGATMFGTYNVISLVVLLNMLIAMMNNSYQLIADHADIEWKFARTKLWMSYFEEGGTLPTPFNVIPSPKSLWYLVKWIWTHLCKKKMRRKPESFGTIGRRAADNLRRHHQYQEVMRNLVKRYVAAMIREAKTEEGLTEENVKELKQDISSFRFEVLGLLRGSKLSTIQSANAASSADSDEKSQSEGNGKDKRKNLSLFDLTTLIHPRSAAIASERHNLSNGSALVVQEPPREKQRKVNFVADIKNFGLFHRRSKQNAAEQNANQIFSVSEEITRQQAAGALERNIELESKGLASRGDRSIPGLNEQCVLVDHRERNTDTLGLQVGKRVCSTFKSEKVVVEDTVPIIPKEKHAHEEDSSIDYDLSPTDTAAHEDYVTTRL
TRPC6 activator – activates the mouse TRPC6 cation channel; Q61143; HEK293-TRPC6 membrane potential dye fluorescence; hits give high values; B-score at 10 µM; 0.13% of 310,000 active;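 active = B-score of the integrated fluorescence ratio above library mean plus 3 SD, and starting fluorescence ratio within library mean plus 5 SD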;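 note: higher score means more depolarization so channel activation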
TRPC4 act – opens the mouse TRPC4 cation channel. HEK293 TRPC4beta/mu-opioid, Fluo4 calcium fluorescence; hits give high values. Q9QUQ5. B-score at 10 µM. 0.49% of 310,000 active;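 active = B-score above 5 SD of library B-scores, and initial fluorescence ratio not above library mean plus 5 SD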;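 note: positive B-score marks a calcium rise read as TRPC4 activation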
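system = HEK293 cells stably co-expressing mouse TRPC4beta and mu-opioid receptor | schedule = Fluo4 dye loading 45 min at room temperature, 110 s recording | measure = B-scored integrated calcium fluorescence ratio | signal = Fluo4 calcium-sensitive dye fluorescence, kinetic, 1 Hz baseline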
TRPC4 block – blocks the mouse TRPC4 cation channel; AID 2247; Q9QUQ5; 0.39% of 300,000 active; HEK293 TRPC4beta/mu-opioid, DAMGO-evoked Fluo4 calcium flux; hits give low values; B-score at 10 µM;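 active = B-score over 3 SD under the library average, no early fluorescence shift, positive overall ratio signal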
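Assay system: HEK293 cells with stable TRPC4beta plus mu-opioid receptor expression. Dosing: single dose. Measured by: Fluo4 Ca2+ flux fluorescence. Also added: DAMGO in two steps, submaximal then maximal. Read-out: B score from integrated Fluo4 fluorescence ratio.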
Kir21 inh – blocks the mouse Kir2.1 inward-rectifier potassium channel; P35561; B-score at 10 µM; 0.85% of 310,000 active; AID 1672; HEK293-Kir2.1, FluxOR thallium flux fluorescence; hits give low values;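 active = fluorescence ratio B-score at or below minus 3 SD of library scores, with starting-brightness B-score within 2 SD, cut at about -4.2 in these data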;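 note: channel flux triggered by added potassium and thallium sulfate stimulus; B-score of peak minus minimum fluorescence over baseline after thallium stimulus; more negative B-score means stronger Kir2.1 block with less thallium influx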
Numbers stand for hits; - = inactive; ! = a repeat was not active.

SMILES | TRPC6 inhibitor | TRPC4 PAM | TRPC6 activator | TRPC4 act | TRPC4 block | Kir21 inh
CN(C(=O)COc1ccccc1C(=O)NCCOc1ccccc1)c1ccccc1 | - | - | - | - | - | -7.5
O=C(NC1CCCN(Cc2ccc(Cl)cc2)C1)C1CCC1 (configuration not stated) | - | - | - | 136 | - | -
CC(C)c1ccccc1OCC(=O)NC1CCCc2ccccc21 (configuration not stated) | - | - | - | - | - | -7
O=S(=O)(c1ccccc1)N1CCCC1c1cccs1 (configuration not stated) | - | - | - | - | - | -5.4
Cc1cc(C)c2ccc(Cl)cc2n1 | - | - | - | - | - | -
Cc1ccc2nc3c(c(C(=O)O)c2c1)CCC3 | - | - | - | - | - | -
S=C(Nc1ccc(Cl)cc1)NC1CC2CCC(C1)N2Cc1ccccc1 (configuration not stated) | - | - | - | - | - | -4.7
Cc1sc(NC(=O)C2CSC3(C)CCC(=O)N23)nc1-c1ccc(F)cc1 (configuration not stated) | - | - | - | - | - | -
CCOc1ccc(NC(=S)N(CCc2c(C)[nH]c3ccccc23)Cc2ccco2)cc1 | - | - | - | - | - | -
COc1ccc(CCNC(=O)C2CC=CCC2C(=O)O)cc1 (configuration not stated) | - | 12 | - | - | - | -
CC(C)(C)OC(=O)NCCc1nnc(SCc2c(Cl)cccc2Cl)o1 | - | - | - | - | - | -
CC(=O)Nc1ccc(NC(=O)C(C)OC(=O)CCCOc2ccc(Cl)c(C)c2)cc1 (configuration not stated) | - | - | - | - | - | -
CN(C)C(CNC(=O)c1ccc2ccccc2c1)c1ccco1 (configuration not stated) | - | - | - | 68 | - | -
CC(=O)N(Cc1ccc(Br)cc1)c1cccc(C)c1C | - | - | - | - | - | -4.9
Cc1cccc(-c2n[nH]c(=S)n2Cc2ccccc2)c1 | - | - | - | - | - | -
Cc1c(C(=O)Nc2ccc(S(=O)(=O)N(C)C3CCN(C)CC3)cc2)oc2c(Cl)cccc12 | - | - | - | - | - | -5
CCOC(=O)c1c(NC(=O)C2CC(Cl)=CCC2C(=O)O)sc2c1CCCCC2 (configuration not stated) | - | - | - | - | -6 | -
COc1cc(CN(C)CCc2ccccc2)ccc1OCc1ccccc1 | - | - | - | - | - | -7.6
c1ccc(Nc2nc(Nc3ccccc3)nc(N3CCNCC3)n2)cc1 | - | - | - | 146 | - | -
CC(C)(C)n1cnc2cc(NCc3ccc(Br)cc3)ccc21 | - | 25 | - | - | - | -
Cc1cc(O)c(-c2cc(O)c(C)cc2O)cc1O | - | - | - | - | - | -4.8
CCN1CCC(NC(=O)Nc2ccc(F)cc2)CC1 | - | - | - | - | - | -
O=C(OCC(=O)N1CCCc2ccccc21)c1ccc(F)c(S(=O)(=O)N2CCOCC2)c1 | - | - | - | - | - | -
Cn1c(-c2ccccc2)cnc1NCc1ccc(-c2ccccc2)cc1 | - | - | - | - | - | -
COc1ccc(C2=C(CN(C)C)C(c3ccccc3)c3ccccc3O2)cc1 (configuration not stated) | - | - | - | - | - | -5.2!
SMILES | TRPC6 inhibitor | TRPC4 PAM | TRPC6 activator | TRPC4 act | TRPC4 block | Kir21 inh
O=c1[nH]c(-[n+]2ccc3ccccc3c2)c(/C=N/N=C(\[O-])c2ccccc2)s1 | - | - | - | - | -6 | -
OCCNCCCOc1ccc(Cl)cc1Br | - | - | - | - | - | -
O=C1Nc2cc(C(=O)NCCCN3CCOCC3)ccc2S/C1=C/c1ccccc1F | - | - | - | - | -6 | -
Cc1ccc[n+](Cc2ccc([N+](=O)[O-])cc2)c1 | - | - | - | - | - | -
Cn1cnnc1SCC(=O)NC1CCCN(Cc2ccc(Cl)cc2)C1 (configuration not stated) | - | - | - | 46 | - | -
COc1ccc(OC)c(S(=O)(=O)Nc2ccc3c(c2)N(C(C)=O)CCC3)c1 | - | 14 | - | - | - | -
O=C(CN1CCCC1)Nc1ccccc1Sc1ccccc1 | - | - | - | - | - | -4.2
COCCN(C(=O)CCC(=O)Nc1ccccn1)C(C(=O)NCCC(C)C)c1ccc(C)cc1 (configuration not stated) | - | - | - | - | - | -
N=C(N)SCc1ccccn1 | - | 38 | - | - | - | -
O=C(CCN1CCN(c2ccccc2)CC1)N/N=C/c1ccccc1OC(F)F | - | - | - | - | - | -
CCCCOCCCNc1ncnc2c1[nH]c1ccccc12 | - | - | - | - | - | -9.6
c1ccc(-c2ccccc2OCCCN2CCCC2)cc1 | - | - | - | - | - | -4.2
Cc1ccc(NC(=O)C(C)OC(=O)CCC2CCCCC2)cc1 (configuration not stated) | - | - | - | - | - | -
O=C(O)c1ccc(OCCOc2ccccc2)cc1 | - | - | - | - | - | -
O=C(CSc1nnc(-c2cccnc2)n1Cc1ccco1)c1ccc(Br)cc1 | - | - | - | - | - | -5.9
CCCC(=O)Nc1ccc(-c2nc3ncccc3o2)cc1 | - | - | - | - | - | -
Cc1ccc(/C=C2\SC(N3CCCC3)=NC2=O)cc1 | - | - | - | - | - | -
COc1ccc(-c2cc(C3CCN(c4cc(Cl)nc(N)n4)CC3)[nH]n2)cc1 | - | 38 | - | - | - | -
CCCn1c(-c2ccc(OC)cc2)nc2ccccc21 | - | - | - | - | - | -4.49
O=C(N/N=C\c1ccc(Cl)s1)C1COc2ccccc2O1 (configuration not stated) | - | - | - | 70 | - | -
CCN(CC)S(=O)(=O)c1ccc(C(=O)NCC(=O)NCCCc2ccccc2)cc1 | - | - | - | - | - | -
COc1ccc(C(=O)OCC(=O)NCc2ccccc2)c(OC)c1OC | - | - | - | - | - | -
CCNC(=S)N(Cc1cc2cc(C)ccc2[nH]c1=O)C1CCCC1 | - | 12 | - | - | - | -
CCOc1ccc(-c2nc(CSCC(=O)NCc3ccco3)c(C)o2)cc1 | - | - | 12.5 | - | - | -
CC1CCCC(NC(=O)CN(C)S(=O)(=O)c2cccc3cccnc23)C1C (configuration not stated) | - | - | - | - | - | -
O=C(CN1C(=O)c2ccccc2C1=O)NCC1CCCO1 (configuration not stated) | - | - | - | - | - | -
O=C1Nc2cc(C(=O)NCCCN3CCOCC3)ccc2S/C1=C/c1cccc(Cl)c1 | - | - | - | - | - | -
O=C(N/N=C/c1ccccc1[N+](=O)[O-])c1cnccn1 | - | 20 | - | - | - | -
CCNC(=O)NC(=O)C(C)OC(=O)C(C)(C)Oc1ccc(Cl)cc1 (configuration not stated) | - | - | - | - | - | -5.3
